Consider 11 compounds from article PMC2628580 (Chemistry & biology, 2008).

Experiment [1] concerns the target T1, rat OR-I7 (Rattus norvegicus, UniProt P23270).
T1 sequence (P23270 1-327): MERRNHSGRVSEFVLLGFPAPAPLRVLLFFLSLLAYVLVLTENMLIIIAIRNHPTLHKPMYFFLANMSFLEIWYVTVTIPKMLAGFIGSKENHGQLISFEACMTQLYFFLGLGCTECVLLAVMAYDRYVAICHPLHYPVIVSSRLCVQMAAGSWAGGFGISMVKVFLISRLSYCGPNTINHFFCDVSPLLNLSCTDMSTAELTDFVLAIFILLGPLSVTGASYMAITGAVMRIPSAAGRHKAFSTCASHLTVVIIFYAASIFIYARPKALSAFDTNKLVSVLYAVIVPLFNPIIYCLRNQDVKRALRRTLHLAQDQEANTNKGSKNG
In words: Antagonism of octanal. The experiment is classed as cell-based. Particulars: against saturating 10 μM C8. The method, boiled down: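 GFP+ OR-I7-expressing rat olfactory neurons were imaged with fura-2 at room temperature under continuous Ringer perfusion at pH 7.4. The test compound at various concentrations was co-applied with 10 μM octanal. The response was normalized to a trend line between flanking stimuli. An antagonist had to give under 90% of the octanal-alone response. Ratios are mean ± SEM. Inhibition curves were Hill-fitted, with at least three cells per point and IC50 ± SD.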

Experiment [2] deals with T1, rat OR-I7. The experiment is classed as cell-based. The settings on record: for activation of OR-I7 (in words): dose-response by calcium imaging; for potency compared with n-alkanals (in words): activation dose-response curves; for maximal efficacy relative to 10 μM 1: mean ± SEM; for OR-I7 response at 30 μM (in words): calcium imaging trace of a GFP+ OSN. In outline: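 Dissociated olfactory neurons from male Sprague-Dawley rats (6-7 wk) infected with adenovirus encoding OR-I7 plus separate GFP. GFP+ cells were fura-2AM loaded for 45 min at room temperature and imaged at 380/510 nm every 4 s. The compound came from 0.5M DMSO stock with DMSO-matched dilutions, given as 4 s pulses 3.25 min apart. Each movie was flanked by 10 μM normalizing stimuli and ΔF/F normalized to the trend line. Hill fit used ≥3 cells per point; EC50 ± SD.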

For a further experiment, the system named is OR-I7. The settings on record: vapor phase; ref Araneda et al., 2000; Zhao et al., 1998; cited from earlier work.
Another experiment deals with rat OSNs. As to the kind of experiment: Panel screening of 1190 viable rat OSNs by calcium imaging. The experiment is classed as cell-based. Particulars: 30 μM, 1190 tested rat OSNs. In outline:
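Whole olfactory epithelium from uninfected rats was dissociated (collagenase, dispase), plated on concanavalin A coverslips and kept at 32 °C. Cells were loaded with fura-2AM and imaged at room temperature. Each test compound was given individually at 30 μM in random order, 5 min apart, with a DMSO vehicle application. 10 μM forskolin came last for normalization and viability. Responding cells were counted among 1190 tested.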

Entries after “also recorded” stand apart in the source; their conditions may differ.

For the compound `CCCC=O` [Compound C4, reference compound], the “antagonism of C8 activation of OR-I7 (in words)” value on rat OR-I7 [1] is on record as “failure of C4 (3.9Å) to antagonize C8 activation; also recorded: neither type of activity”. Moreover, on rat OR-I7 [2], the “activation of OR-I7 (in words)” value was “inactive; also recorded: neither type of activity”.
As to `CCCCCC=O` [Compound C6, reference compound], the “activation of OR-I7 by EOG (in words)” value with OR-I7 is listed as “no activation”. For the same compound, on rat OR-I7 [2], the “activation of OR-I7 (in words)” value was “marginally active”.
For the compound `CCC1CCC(CC=O)CC1` (stereo not shown) [Compound 11], the “potency compared with n-alkanals (in words)” value on rat OR-I7 [2] is reported as “more active than C8”. Also, the “maximal efficacy relative to 10 μM octanal” value on rat OR-I7 [2] (cis/trans mixture) is recorded as 1.07 ± 0.05.
In the case of `CCCCCCC=O` [Compound C7, reference compound], the “activation of OR-I7 by EOG (in words)” value in the experiment with OR-I7 is “activation”. Moreover, the “increase in activity in the step from C6 to C7” value at rat OR-I7 [2] (C7 vs C6, calcium imaging) stood at 145 fold. Further, the “maximal efficacy relative to 10 μM 1” value at rat OR-I7 [2] is 0.86 ± 0.07.
Turning to `CCCCC=O` [Compound C5, reference compound], the “activation of OR-I7 (in words)” value at rat OR-I7 [2] was “inactive”.
On to `O=CC1CCCCCC1` [Compound 6], for which, in the experiment with rat OSNs, the “percentage of OSNs activated” value came to 3.6%. On rat OR-I7 [1], the “antagonism of C8 activation of OR-I7 (in words)” value is listed as “antagonize C8 activity”. On rat OR-I7 [2], the “activation of OR-I7 (in words)” value is “weakly or not at all; also recorded: inactive”.
For `CCCCCCCC=O` [Compound C8, octanal, reference compound], in the experiment with rat OSNs, the “percentage of OSNs activated” value is 5.9%. Further, the “maximal efficacy relative to 10 μM 1” value at rat OR-I7 [2] is 0.89 ± 0.02.
With `O=CCCCCC1CC1` [Compound 2], at rat OR-I7 [2], the “potency compared with n-alkanals (in words)” value is listed as “more potent than C8”, the “activation of OR-I7 (in words)” value is “strongly activated” and the “maximal efficacy relative to 10 μM 1” value is on record as 0.99 ± 0.02. Further, the “fold more potent than C7” value at rat OR-I7 [2] (compound 2 vs C7, identical extended length) was 40 fold.
On to `O=CCC1CCCCC1` [Compound 5], for which the “percentage of OSNs activated” value in the experiment with rat OSNs was determined as 3.4%. For the same compound, the “activation of OR-I7 (in words)” value on rat OR-I7 [2] was “weakly or not at all; also recorded: inactive; also recorded: no substantial activity”.
Regarding `O=CCCCC1CCC1` [Compound 3], on rat OR-I7 [2], the “OR-I7 response at 30 μM (in words)” value was “near saturating level”, the “potency compared with n-alkanals (in words)” value was “more potent than both”, the “activation of OR-I7 (in words)” value is recorded as “strongly activated” and the “maximal efficacy relative to 10 μM 1” value is 1.06 ± 0.1. In addition, on rat OR-I7 [2] (ratio of EC50, compound 3 vs compound 4), the “difference in activity between compound 4 and compound 3” value stood at 163 fold.
As to `O=CCCC1CCCC1` [Compound 4], on rat OR-I7 [2], the “OR-I7 response at 30 μM (in words)” value is on record as “unresponsive” and the “activation of OR-I7 (in words)” value is “weakly or not at all; also recorded: marginally active”.
